We go through twelve molecules from ChEMBL document CHEMBL1122142, “Synthesis and antiinflammatory activity of hexahydrothiopyrano[4,3-c]pyrazoles and related analogues” (J Med Chem, 1982).

Experiment [1] concerns Mus musculus. The experiment in a line: The compound was evaluated for the mouse active Arthus (MAA) reaction activity for an ip dose of 150 mg/kg in mouse. It counts as functional. Conditions: route intraperitoneal. An outline of the steps: (§1)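 CD-1 mice were sensitized ip with a 1:1 Freund's complete adjuvant emulsion containing BSA in saline, 5 weeks before challenge. Compound was suspended in 1% Na CMC in pyrogen-free saline and given as one ip or oral dose 1 h before skin challenge with BSA. Screening doses were 150 mg/kg ip and 300 mg/kg po, with some at 75 or 50 mg/kg ip. Lesions were excised 3.5 h after challenge and weighed against controls.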

The test system of experiment [2] is Cavia porcellus. Description: The compound was evaluated for the delayed hypersensitivity skin reaction (DHSR) activity after subcutaneous administration; 0/0.
Experiment [3] has as its system Cavia porcellus. Description: Tested in delayed hypersensitivity skin reaction (DHSR) after subcutaneous administration, activity reported as percent inhibition of erythema/induration of lesion; 14/34. The class given is functional.
Experiment [4] deals with Mus musculus. The experiment in a line: The compound was evaluated for the mouse active Arthus (MAA) reaction activity expressed as inhibitory dose after ip administration. The conditions noted are these: read-out: ID50 (the source's name). It counts as functional. In a few lines:
as §1

Experiment [5] relates to Cavia porcellus. The experiment in a line: Tested in delayed hypersensitivity skin reaction (DHSR) after subcutaneous administration, activity reported as percent inhibition of erythema/induration of lesion; 7/6. It counts as functional. In a few lines:
(§2)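 Male Hartley guinea pigs were sensitized with Mycobacterium tuberculosis in Freund's incomplete adjuvant, injected into each hind footpad and subcutaneously at the neck. After 3 weeks, 1.2 μg PPD was given intradermally. Compound in sesame oil was given sc, 3 animals per group, 30 min before and 5 h after PPD; screening dose 50 mg/kg.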

Experiment [6] relates to Mus musculus. Description: The compound was evaluated for the mouse active Arthus (MAA) reaction activity for peroral dose of 300 mg/kg in mouse; 31-40%. The class given is functional. Conditions: route oral. An outline of the steps: as §1
Experiment [7] deals with Cavia porcellus. The experiment in a line: Tested in delayed hypersensitivity skin reaction (DHSR) after subcutaneous administration, activity reported as percent inhibition of erythema/induration of lesion; 21/6. The class given is functional.
The test system of experiment [8] is Mus musculus. The experiment in a line: Inhibition of Mouse Active Arthus reaction following 150 mg/Kg i.p.; 41-60% inhibition. Conditions: for inhibition in vivo at 150 mg/kg: Mus musculus, ip. The class given is functional.
Experiment [9] concerns Cavia porcellus. The experiment in a line: Tested in delayed hypersensitivity skin reaction (DHSR) after subcutaneous administration, activity reported as percent inhibition of erythema/induration of lesion; 15/0. It counts as functional.
Experiment [10] deals with Cavia porcellus. Description: Tested in delayed hypersensitivity skin reaction (DHSR) after subcutaneous administration, activity reported as percent inhibition of erythema/induration of lesion; 2/0. It counts as functional.
Experiment [11] has as its system Mus musculus. Description: Mouse active Arthus (MAA) reaction activity was determined for an ip dose of 150 mg/kg in mouse; 31-40%. The conditions noted are these: route intraperitoneal. The class given is functional.
Experiment [12] relates to Cavia porcellus. Description: Tested in delayed hypersensitivity skin reaction (DHSR) after subcutaneous administration, activity reported as percent inhibition of erythema/induration of lesion; 6/12. The class given is functional. In a few lines:
as §2

Experiment [13] relates to Cavia porcellus. Description: Tested in delayed hypersensitivity skin reaction (DHSR) after subcutaneous administration, activity reported as percent inhibition of erythema/induration of lesion; 22/51. The class given is functional.
The subject of experiment [14] is Cavia porcellus. Description: Tested in delayed hypersensitivity skin reaction (DHSR) after subcutaneous administration, activity reported as percent inhibition of erythema/induration of lesion; 8/21. The class given is functional. An outline of the steps:
as §2

Experiment [15] has as its system Cavia porcellus. The experiment in a line: Tested in delayed hypersensitivity skin reaction (DHSR) after subcutaneous administration, activity reported as percent inhibition of erythema/induration of lesion; 8/11. It counts as functional. In a few lines: as §2
The test system of experiment [16] is Cavia porcellus. The experiment in a line: Tested in delayed hypersensitivity skin reaction (DHSR) after subcutaneous administration, activity reported as percent inhibition of erythema/induration of lesion; 15/7. It counts as functional.
Experiment [17] concerns Mus musculus. Description: The compound was evaluated for the mouse active Arthus (MAA) reaction activity for peroral screening dose of 150 mg/kg in mouse. Conditions: route oral. The class given is functional.
Experiment [18] deals with Cavia porcellus. The experiment in a line: Tested in delayed hypersensitivity skin reaction (DHSR) after subcutaneous administration, activity reported as percent inhibition of erythema/induration of lesion; 9/30. It counts as functional. In a few lines: as §2
Experiment [19] concerns Mus musculus. The experiment in a line: Inhibition of Mouse active Arthus (MAA) reaction activity was determined for an ip dose of 150 mg/kg in mouse; 21-30%. It counts as functional. The conditions noted are these: route intraperitoneal.

The term inhibition in vivo denotes how much of the control response was suppressed. Low values mean a weak effect, high ones a strong effect. The Inhibition is how much of the control response was suppressed. High values mean a response far below the control, low ones a response near the control.

In the experiment on Mus musculus [1], `CN1CCN(CCCN2N=C3/C(=C/c4ccc([S+](C)[O-])cc4)COCC3C2c2ccc([S+](C)[O-])cc2)CC1.O=C(O)/C=C\C(=O)O` (centres undefined) yielded an inhibition in vivo at 150 mg/kg of less than 20%. Further, the Activity in the experiment on Cavia porcellus [2] is recorded as 0.
For `COc1ccc(/C=C2\CSCC3C2=NN(CCCN2CCN(C)CC2)C3c2ccc(OC)cc2)cc1.O=C(O)/C=C\C(=O)O` (centres undefined), the Activity in the experiment on Cavia porcellus [3] turned out to be 14. For the same molecule, the ED50 with Mus musculus [4] stood at 60 mg/kg. In the experiment with Mus musculus [1], the inhibition in vivo at 150 mg/kg is more than 60%.
`CN1CCN(CCCN2N=C3/C(=C/c4ccccc4)CS(=O)(=O)CC3C2c2ccccc2)CC1.O=C(O)/C=C\C(=O)O` (centres undefined) returned an Activity in the experiment on Cavia porcellus [5] of 7. In the experiment with Mus musculus [6], this molecule had an inhibition in vivo at 300 mg/kg of 31%. Besides, the inhibition in vivo at 150 mg/kg in the experiment on Mus musculus [1] is more than 60%.
For `CN1CCN(CCCN2N=C3/C(=C/c4ccccc4)CSCC3C2c2ccccc2)CC1.O=C(O)/C=C\C(=O)O` (centres undefined), the Inhibition turned out to be 21% in the experiment with Cavia porcellus [7] and 41% in the experiment on Mus musculus [8].
With `CC(C)(C)c1ccc(/C=C2\CS(=O)(=O)CC3C2=NN(CC2CC2)C3c2ccc(C(C)(C)C)cc2)cc1` (centres undefined), in the experiment with Cavia porcellus [9], the Activity is recorded as 15.
In the experiment on Cavia porcellus [10], `CSc1ccc(/C=C2\CSCC3C2=NN(C(C)=O)C3c2ccc(SC)cc2)cc1` (centres undefined) gave an Activity of 2. In the experiment on Mus musculus [11], the inhibition in vivo at 150 mg/kg was determined as 31%.
Molecule `CCCCN1N=C2/C(=C/c3cccnc3)CSCC2C1c1cccnc1` (centres undefined) returned an Activity with Cavia porcellus [12] of 6. The molecule also showed an inhibition in vivo at 150 mg/kg with Mus musculus [1] of less than 20%.
In the experiment with Cavia porcellus [13], `CN1CCN(CCCN2N=C3/C(=C/c4ccccc4)COCC3C2c2ccccc2)CC1` (centres undefined) registered an Activity of 22.
In the case of `CC(=O)N1N=C2/C(=C/c3ccccc3)CS(=O)(=O)CC2C1c1ccccc1` (centres undefined), in the experiment with Cavia porcellus [14], the Activity came to 8. In the experiment with Mus musculus [8], this molecule gave an inhibition in vivo at 150 mg/kg of 41%.
On to `CCCN1N=C2/C(=C/c3cccc(C(F)(F)F)c3)CS(=O)(=O)CC2C1c1cccc(C(F)(F)F)c1` (centres undefined), for which the Activity with Cavia porcellus [15] is on record as 8. This molecule also gave an inhibition in vivo at 150 mg/kg in the experiment with Mus musculus [8] of 41%.
In the experiment with Cavia porcellus [16], `Cc1ccc(/C=C2\CS(=O)(=O)CC3C2=NN(CC2CC2)C3c2ccc(C)cc2)cc1` (centres undefined) had an Activity of 15. The same molecule gave an inhibition in vivo at 150 mg/kg in the experiment with Mus musculus [17] of less than 20%.
For the molecule `CCCN1N=C2/C(=C/c3ccccc3)COCC2C1c1ccccc1` (centres undefined), in the experiment with Cavia porcellus [18], the Activity was determined as 9. In addition, in the experiment with Mus musculus [19], the inhibition in vivo at 150 mg/kg worked out at 21%.
